Compound activity: PubChem, several laboratories
hDAT+cocaine – changed human dopamine transporter uptake under cocaine IC80. Q01959. LLC-PK1 hDAT cells, [14C]-dopamine uptake with cocaine IC80; actives deviate in either direction. B-score at 10 µM. 1.3% of 110,000 active;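 active = Z score or B-score, a plate-position-corrected score, falls beyond the plate's 99.7% confidence bounds, in either direction; inactive = both scores lie inside the 99.7% bounds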;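 note: scored against the spread of the other compound wells on the same plate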
Measles CPE – protection of cells from measles virus. AID 841. 1.5% of 140,000 active. Measles virus-infected cells, CPE protection, absorbance. protection (pct of control), % at 4 µM; in the data active = protection mostly above about 24%, no sharp cut-off; inactive = mostly below about 26%
HIV Rev-RRE inh – HIV Rev-RRE protein-RNA interaction inhibition. P05866. Rev peptide-RRE RNA binding, FRET. inhibition, % at 8 µM. 0.79% of 97,000 active. AID 704;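 active = inhibition above the screen-wide mean plus 3 SD, cut at about 35% in these data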;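 note: 0% = median DMSO wells and 100% = median Neomycin B control wells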
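Test system: Cy5-tagged RRE RNA duplex with fluorescein-tagged Rev peptide | Read-out: % inhibition of FRET ratio versus controls | Probe or stimulus: Labelled Rev peptide | Incubation: 5 min RNA-compound premix plus 15 min binding step, 25 °C | Technique: FRET fluorescence readout | Benchmarks: DMSO low control, neomycin B high control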
Cav3 T inh – blocks human Cav3.2 T-type calcium channel | O95180 | B-score at 10 µM | 4% of 100,000 active | Cav3.2-expressing cells, Fluo-4 calcium fluorescence FDSS; hits give low values | AID 449739;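 active = single-dose well whose peak fluorescence ratio is a statistical outlier from its plate by either plate-standardised score or position-corrected B-score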
Target sequence (O95180 whole entry, looked up): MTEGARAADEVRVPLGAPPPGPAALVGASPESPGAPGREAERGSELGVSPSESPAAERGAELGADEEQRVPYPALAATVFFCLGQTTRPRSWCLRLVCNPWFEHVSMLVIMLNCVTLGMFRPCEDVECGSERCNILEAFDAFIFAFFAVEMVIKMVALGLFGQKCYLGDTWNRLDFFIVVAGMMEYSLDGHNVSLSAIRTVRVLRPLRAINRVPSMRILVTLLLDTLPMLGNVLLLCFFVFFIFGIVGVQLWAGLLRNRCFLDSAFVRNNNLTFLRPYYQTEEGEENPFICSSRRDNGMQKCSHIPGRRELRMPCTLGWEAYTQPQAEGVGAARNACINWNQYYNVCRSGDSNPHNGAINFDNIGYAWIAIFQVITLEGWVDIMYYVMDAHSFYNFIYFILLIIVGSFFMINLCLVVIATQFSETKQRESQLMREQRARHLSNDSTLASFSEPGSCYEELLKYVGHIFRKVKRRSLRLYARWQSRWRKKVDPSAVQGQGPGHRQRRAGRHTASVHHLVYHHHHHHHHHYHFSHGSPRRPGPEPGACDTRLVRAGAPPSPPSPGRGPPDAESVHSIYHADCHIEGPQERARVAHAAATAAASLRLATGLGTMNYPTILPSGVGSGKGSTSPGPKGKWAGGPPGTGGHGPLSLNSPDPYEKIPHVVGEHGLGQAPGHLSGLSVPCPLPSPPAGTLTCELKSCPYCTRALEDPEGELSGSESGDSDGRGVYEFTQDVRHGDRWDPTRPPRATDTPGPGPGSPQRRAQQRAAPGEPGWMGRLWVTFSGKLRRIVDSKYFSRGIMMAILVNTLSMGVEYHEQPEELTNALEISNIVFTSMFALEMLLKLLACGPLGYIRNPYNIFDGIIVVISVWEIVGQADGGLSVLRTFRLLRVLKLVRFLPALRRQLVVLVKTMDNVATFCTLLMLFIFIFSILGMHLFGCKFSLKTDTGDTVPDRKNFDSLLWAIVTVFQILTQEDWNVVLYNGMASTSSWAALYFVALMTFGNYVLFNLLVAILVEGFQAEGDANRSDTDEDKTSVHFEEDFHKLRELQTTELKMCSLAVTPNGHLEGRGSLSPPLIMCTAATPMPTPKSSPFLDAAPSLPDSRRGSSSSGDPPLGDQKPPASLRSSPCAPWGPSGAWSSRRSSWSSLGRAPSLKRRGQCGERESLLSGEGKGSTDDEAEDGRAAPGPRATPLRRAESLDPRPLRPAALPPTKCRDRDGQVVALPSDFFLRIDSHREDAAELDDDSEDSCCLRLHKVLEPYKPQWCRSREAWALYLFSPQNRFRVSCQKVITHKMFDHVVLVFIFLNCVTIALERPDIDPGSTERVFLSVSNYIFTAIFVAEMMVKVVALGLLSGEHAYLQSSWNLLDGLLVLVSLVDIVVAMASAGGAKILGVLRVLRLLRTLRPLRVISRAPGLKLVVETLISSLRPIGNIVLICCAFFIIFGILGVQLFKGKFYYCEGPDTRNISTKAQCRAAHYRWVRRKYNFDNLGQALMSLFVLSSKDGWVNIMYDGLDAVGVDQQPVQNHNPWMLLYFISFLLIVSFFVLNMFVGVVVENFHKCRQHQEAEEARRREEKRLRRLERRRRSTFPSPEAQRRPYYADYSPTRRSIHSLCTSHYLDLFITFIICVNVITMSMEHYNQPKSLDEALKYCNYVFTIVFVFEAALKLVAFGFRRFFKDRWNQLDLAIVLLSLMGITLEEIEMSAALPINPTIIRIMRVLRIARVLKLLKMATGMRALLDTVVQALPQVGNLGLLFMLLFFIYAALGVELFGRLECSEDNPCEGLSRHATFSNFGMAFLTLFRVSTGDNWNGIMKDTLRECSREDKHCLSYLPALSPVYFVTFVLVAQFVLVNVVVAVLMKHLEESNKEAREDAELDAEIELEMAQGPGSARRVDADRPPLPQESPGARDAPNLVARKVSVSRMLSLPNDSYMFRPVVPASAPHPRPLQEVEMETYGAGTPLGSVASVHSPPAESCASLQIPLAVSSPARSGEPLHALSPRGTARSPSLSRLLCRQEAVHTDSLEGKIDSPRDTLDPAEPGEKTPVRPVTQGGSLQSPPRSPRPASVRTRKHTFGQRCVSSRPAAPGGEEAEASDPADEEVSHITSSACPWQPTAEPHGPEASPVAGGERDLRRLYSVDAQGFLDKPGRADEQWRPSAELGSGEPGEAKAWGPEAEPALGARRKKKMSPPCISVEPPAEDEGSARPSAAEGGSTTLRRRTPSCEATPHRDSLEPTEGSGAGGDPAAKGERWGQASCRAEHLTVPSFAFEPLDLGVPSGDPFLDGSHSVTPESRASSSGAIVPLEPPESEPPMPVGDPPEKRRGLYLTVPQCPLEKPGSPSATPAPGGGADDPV
Pyk2 oligo antag – Pyk2 (human) oligomerization antagonism | Q293 cells, Pyk2 FERM NanoBiT luminescence; hits give low values | z-score (the deposit names both 25 µM and 10 µM) | AID 1347419 | 0.83% of 99,000 active | Q14289;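 active = Z-score of -3 or lower, scaled per plate to the spread of control and sample wells; inactive = z-score above -3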;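 note: negative z-score means lost luminescence so less FERM oligomerization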
Phagocytosis inh – blocks phagocytosis by macrophages; AID 1029; inhibition, % at 5 µM; J774A.1 macrophage IgG-bead phagocytosis, imaging; 0.07% of 110,000 active;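 active = inhibition above the mean of the plate negative controls plus 5 SD, cut at about 13% in these data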;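 note: phagocytic index as fraction of beads internalized from green versus red external bead signal; plate controls were DMSO negative control for no effect and cytochalasin-D positive control for full effect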
The depositor's hits bear a star; x = no result shown. Sampled rows, rich in hits. Any-hit rate of the full collection: about 5.9%.

SMILES	hDAT+cocaine	Measles CPE	HIV Rev-RRE inh	Cav3 T inh	Pyk2 oligo antag	Phagocytosis inh
CN1CCN(C(=O)c2ccccc2NC(=O)C(C)(C)C)CC1	-1.52	9.1	8.1	0.313	1.07	x
COC(=O)C(Cc1cnc(Cl)s1)(C(=O)OC)c1ccc(C(F)(F)F)cc1[N+](=O)[O-]	-0.667	4.7	14.8	-8.63*	-2.02	-1.0
CCS(=O)(=O)Nc1ccc(-c2ccc(NS(=O)(=O)CC)c(OC)c2)cc1OC	-0.12	7.9	0.6	0.00954	1.7	x
CC(=O)/C(C#N)=C1\NC(=O)C(Cc2ccccc2Cl)S1 (configuration not stated)	-0.0166	37.6*	5.0	-1.6	-0.53	x
CC(Oc1ccc(Cl)cc1Cl)C(=O)Nc1ccc2oc(-c3ccncc3)nc2c1 (configuration not stated)	-0.00213	5.3	-3.7	0.0335	-3.23*	-0.9
CCCC(c1nnnn1Cc1ccco1)N1CCN(c2cc(Cl)ccc2C)CC1 (configuration not stated)	1.27	6.1	9.9	-6.86*	0.05	-0.8
O=[N+]([O-])c1cccnc1N1CCC(c2cc(-c3cccc(C(F)(F)F)c3)n[nH]2)CC1	0.471	9.1	20.9	-0.363	-3.39*	-2.4
c1ccc(COc2ccc(CNCc3cccs3)cc2)cc1	-0.115	14.7	2.6	-2.12	1.93	x
O=C(O)c1ccc2c(c1)C(=O)N(CCC1=CCCCC1)C2=O	-0.861	2.7	x	x	0.5	2.0
N#CC1=C(N)Oc2ccc3ccc(O)cc3c2C1c1cccnc1 (configuration not stated)	-0.88	3.7	4.6	1.15	-3.2*	2.1
CC1CCN(S(=O)(=O)c2cc(C(=O)N3CCN(c4ncccn4)CC3)ccc2Br)CC1	x	19.3	x	x	x	-10.9
Cc1ccc(-n2c(SCC(=O)Nc3cc(C)on3)nc3c([nH]c4ccccc43)c2=O)cc1	x	4.0	7.0	x	x	-0.3
CCCCCCNc1c([N+](=O)[O-])cc(C)cc1[N+](=O)[O-]	1.17	x	24.9	0.00963	0.07	x
O=[N+]([O-])c1cc(Cl)cc(/C=N\Nc2ccccn2)c1O	0.603	1.4	-6.0	-3.75*	0.11	0.1
CNC(=O)c1ccc2snnc2c1	-0.233	30.3	7.7	-0.0722	x	0.3
N=c1c2c(n(Cc3ccccc3)c3c1CCC3)CCC2	-4.23*	4.9	-1.1	-0.585	0.82	-0.1
COc1ccccc1C(O)(C(=O)NN(C)c1ccccc1)c1ccccc1OC	x	2.4	x	x	x	x
CCCCOc1cccc(OCC(=O)Nc2nc3ccccc3[nH]2)c1	x	3.6	x	x	x	-5.3
NC(=S)n1[nH]c(-c2ccc([N+](=O)[O-])cc2)c(N=Nc2ccc(O)cc2)c1=O	x	6.2	7.9	x	-3.61*	x
CCN1C(=O)C2(C(C#N)=C(N)Oc3n[nH]c(-c4ccc(Cl)cc4)c32)c2ccccc21 (configuration not stated)	-0.774	17.6	11.2	0.309	-3.05*	-1.7
CC(C)N(C(=O)C(F)(F)F)C(C(=O)NC1CCCCC1)c1ccncc1 (configuration not stated)	-0.526	2.7	3.9	0.0997	0.45	x
O=C1NC(c2ccccc2)=NC1(NS(=O)(=O)c1ccccc1)C(F)(F)F (configuration not stated)	-1.08	41.0*	1.6	1.4	-0.11	x
Cc1ccc(C(=O)NCCSc2ccc(Cl)cc2)cc1[N+](=O)[O-]	0.0578	5.0	11.1	-5.81*	-0.25	x
CCN1CCN(c2cc(C)c3cc(NC(=O)c4ccc(OC)c(OC)c4)ccc3n2)CC1	2.56*	12.4	12.4	0.164	x	1.0
CCCCC1(Cc2ccc(OC)c([N+](=O)[O-])c2)C(=O)N(c2ccccc2)N(c2ccccc2)C1=O	-0.327	6.2	9.2	-3.64*	0.36	1.5
SMILES	hDAT+cocaine	Measles CPE	HIV Rev-RRE inh	Cav3 T inh	Pyk2 oligo antag	Phagocytosis inh
CCOC(=O)c1c(-c2ccccc2)csc1NC(=O)c1ccc(N2C(=O)CCC2=O)cc1	0.0668	4.3	1.3	-2.17	-1.07	-0.7
CCCN(CCC)S(=O)(=O)c1ccc(NS(C)(=O)=O)cc1	1.23	12.0	-2.1	-0.544	-0.41	-0.5
Cc1[nH]c2ccccc2c1/C=N/Nc1ccc([N+](=O)[O-])cc1	x	3.6	x	x	x	-8.0
CCOC(=O)COc1ccc(S(=O)(=O)c2ccc(OCC(=O)OCC)cc2)cc1	-0.643	0.8	9.4	-6.05*	0.72	-1.2
CN1CCN(C(=O)c2c(NC(=O)c3ccco3)sc3c2CCC(C(C)(C)C)C3)CC1 (configuration not stated)	0.26	25.2	3.8	0.63	-4.61*	-0.4
CC(C)OCCCN1C(=O)c2[nH]nc(-c3ccccc3O)c2C1c1cccc(Cl)c1 (configuration not stated)	-1.7	19.4	0.5	0.889	-3.23*	0.9
O=C(NN1CCOCC1)c1cc(-c2ccccc2)nc2ccccc12	0.108	7.6	3.1	0.581	0.56	0.4
C[C@H]1CCC[C@]2(O[C@H](CCO)C[C@@H](O)[C@@H]2O)O1	-0.0521	x	x	0.198	x	x
Cc1nn(-c2ccc(F)cc2)c(Cl)c1/C=C(\CCC(=O)O)c1nc2ccccc2s1	0.188	31.8*	-0.8	-2.12	0.9	x
Cc1sc(NC(=O)C2CCCCC2C(=O)O)c(C(N)=O)c1C (configuration not stated)	0.46	3.6	-0.3	-4.15*	-0.1	0.1
COc1ccc(C2NC(=O)NC(c3ccccc3)=C2c2nc3ccccc3s2)cc1 (configuration not stated)	0.0632	28.3*	6.3	-5.76*	-2.91	-0.4
Cc1c(C(=O)NCCC2=CCCCC2)oc2ccc(S(=O)(=O)N3CCC4(CC3)OCCO4)cc12	0.839	11.0	3.9	-5.56*	-1.67	2.1
O=C(NC1(C(F)(F)F)NC(=O)N(c2ccc(F)c(Cl)c2)C1=O)c1ccncc1 (configuration not stated)	-3*	25.4	0.7	0.672	0.03	x
O=S(=O)(Nc1ccc(O)c(CN2CCCCC2)c1)c1ccccc1	1.6*	12.5	4.9	-0.329	-0.55	0.3
OCCSc1ncnc2c1oc1ccccc12	0.0418	14.1	8.1	-1.24	2.71	0.7
C=CCn1c(=S)[nH]c2nc3c(cc2c1=O)CCCC3	14.9*	5.7	10.7	0.391	-0.74	3.8
Cc1onc(-c2ccccc2Cl)c1C(=O)N(Cc1nc(-c2ccccc2)no1)C1CCCCC1	0.21	17.1	5.9	-3.5	-2.86	-0.2
CCOC(=O)c1cnc(SC2CCc3ccccc3C2=O)nc1N (configuration not stated)	2.74*	17.9	9.4	0.0429	-0.23	-0.4
O=C(NC1(C(F)(F)F)NC(=O)N(c2ccccc2F)C1=O)c1ccncc1 (configuration not stated)	x	12.7	x	x	x	-2.6
O=C(O)CC/C(=C\c1cc([N+](=O)[O-])ccc1Cl)c1nc2ccccc2s1	x	13.2	x	x	x	1.1
COCCCN(C(=S)NC(=O)c1ccc(C(C)(C)C)cc1)c1c(N)n(Cc2ccccc2)c(=O)[nH]c1=O	x	22.5	x	x	x	0.7
